# Laboratory results published in ChEMBL document CHEMBL1138825, “N-phenylphenylglycines as novel corticotropin releasing factor receptor antagonists” (J Med Chem, 2004).
# Experiments:
# [1] = target: T1, Corticotropin-releasing factor receptor 1 (Homo sapiens, UniProt P34998); test: Binding affinity towards human corticotropin releasing factor (h-CRF1) receptor
# T1 sequence (P34998 whole entry): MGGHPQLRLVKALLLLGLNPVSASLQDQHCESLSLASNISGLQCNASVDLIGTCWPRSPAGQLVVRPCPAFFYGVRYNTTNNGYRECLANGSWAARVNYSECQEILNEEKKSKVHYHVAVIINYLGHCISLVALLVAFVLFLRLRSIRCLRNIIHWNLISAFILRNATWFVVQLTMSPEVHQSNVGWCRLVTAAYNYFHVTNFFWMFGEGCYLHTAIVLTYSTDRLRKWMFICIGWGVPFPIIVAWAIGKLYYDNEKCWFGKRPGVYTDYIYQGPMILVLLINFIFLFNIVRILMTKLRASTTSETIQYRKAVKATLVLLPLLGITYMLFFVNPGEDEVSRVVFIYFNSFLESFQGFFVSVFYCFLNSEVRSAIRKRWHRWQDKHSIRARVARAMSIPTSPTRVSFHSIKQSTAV
# Outline: (§1)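 Ki values were measured in duplicate. If the duplicate Ki values differed by more than 15%, further duplicate runs were done until this criterion was met, and the determinations were averaged. Mean Ki is reported where there was more than one determination. Internal control compounds were run on every plate.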
# [2] = target: T1, Corticotropin-releasing factor receptor 1; test: Binding affinity of compound towards human corticotropin releasing factor (h-CRF1) receptor showed a 2-fold activity in racemic mixture; inactive; outline: as §1
# [3] = target: T1, Corticotropin-releasing factor receptor 1; test: Binding affinity of compound towards human Corticotropin releasing factor receptor 1
# [4] = target: T2, 5-hydroxytryptamine receptor 1A (Homo sapiens, UniProt P08908); test: Binding affinity of compound towards serotonin 5-hydroxytryptamine 1A receptor; inactive at 10 uM
# T2 sequence (P08908 whole entry): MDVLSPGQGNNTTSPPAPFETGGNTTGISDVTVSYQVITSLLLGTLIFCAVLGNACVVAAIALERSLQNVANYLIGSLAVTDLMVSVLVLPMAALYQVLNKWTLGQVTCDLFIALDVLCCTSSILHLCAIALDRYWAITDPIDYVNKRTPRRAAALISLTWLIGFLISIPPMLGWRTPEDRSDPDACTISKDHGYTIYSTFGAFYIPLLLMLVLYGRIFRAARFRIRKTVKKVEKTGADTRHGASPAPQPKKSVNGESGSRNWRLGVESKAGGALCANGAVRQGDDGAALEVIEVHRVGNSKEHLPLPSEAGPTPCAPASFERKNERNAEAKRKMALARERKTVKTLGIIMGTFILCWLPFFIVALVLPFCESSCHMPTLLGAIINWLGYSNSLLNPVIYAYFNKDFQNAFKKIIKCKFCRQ
# [5] = target: 5-hydroxytryptamine receptor 1B (Homo sapiens, UniProt P28222); test: Binding affinity of compound towards serotonin 5-hydroxytryptamine 1B receptor; inactive at 10 uM
# Chain of 5-hydroxytryptamine receptor 1B (P28222 whole entry): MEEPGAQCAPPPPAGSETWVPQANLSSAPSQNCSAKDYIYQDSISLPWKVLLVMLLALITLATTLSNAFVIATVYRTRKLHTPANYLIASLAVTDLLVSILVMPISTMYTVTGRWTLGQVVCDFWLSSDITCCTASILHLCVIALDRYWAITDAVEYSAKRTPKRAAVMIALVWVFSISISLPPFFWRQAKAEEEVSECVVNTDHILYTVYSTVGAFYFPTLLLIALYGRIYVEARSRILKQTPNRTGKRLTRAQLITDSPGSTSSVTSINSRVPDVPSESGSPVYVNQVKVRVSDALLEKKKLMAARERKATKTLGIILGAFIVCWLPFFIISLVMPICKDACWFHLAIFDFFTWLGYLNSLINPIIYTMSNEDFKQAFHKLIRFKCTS
# [6] = target: 5-hydroxytryptamine receptor 2A (Homo sapiens, UniProt P28223); test: Binding affinity of compound towards serotonin 5-hydroxytryptamine 2A receptor; inactive at 10 uM
# Chain of 5-hydroxytryptamine receptor 2A (P28223 whole entry): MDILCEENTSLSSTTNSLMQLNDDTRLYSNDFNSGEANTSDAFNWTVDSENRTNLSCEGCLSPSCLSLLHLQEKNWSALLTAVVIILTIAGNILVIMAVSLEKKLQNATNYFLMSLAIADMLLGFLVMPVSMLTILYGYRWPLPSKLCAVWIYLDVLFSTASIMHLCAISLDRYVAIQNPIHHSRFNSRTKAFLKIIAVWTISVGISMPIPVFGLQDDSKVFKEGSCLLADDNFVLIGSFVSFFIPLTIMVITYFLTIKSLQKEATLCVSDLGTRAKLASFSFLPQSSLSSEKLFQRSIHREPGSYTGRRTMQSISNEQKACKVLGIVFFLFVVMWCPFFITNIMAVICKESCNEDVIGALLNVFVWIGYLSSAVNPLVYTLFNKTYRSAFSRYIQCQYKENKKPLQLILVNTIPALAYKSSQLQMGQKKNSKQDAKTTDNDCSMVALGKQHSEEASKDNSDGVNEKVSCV
# [7] = target: 5-hydroxytryptamine receptor 1D (Homo sapiens, UniProt P28221); test: Binding affinity of compound towards serotonin 5-hydroxytryptamine 1D receptor; inactive at 10 uM
# Chain of 5-hydroxytryptamine receptor 1D (P28221 whole entry): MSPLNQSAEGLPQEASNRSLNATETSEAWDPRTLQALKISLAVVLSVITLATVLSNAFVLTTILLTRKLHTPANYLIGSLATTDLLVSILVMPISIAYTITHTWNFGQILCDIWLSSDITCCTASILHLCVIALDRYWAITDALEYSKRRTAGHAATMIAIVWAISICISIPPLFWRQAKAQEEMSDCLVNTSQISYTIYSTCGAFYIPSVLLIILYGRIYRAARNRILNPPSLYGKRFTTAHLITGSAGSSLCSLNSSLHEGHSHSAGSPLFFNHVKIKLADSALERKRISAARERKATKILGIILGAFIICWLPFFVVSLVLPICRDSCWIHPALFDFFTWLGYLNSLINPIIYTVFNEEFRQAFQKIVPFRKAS
# [8] = target: 5-hydroxytryptamine receptor 7 (Homo sapiens, UniProt P34969); test: Binding affinity of compound towards serotonin 5-hydroxytryptamine 7 receptor; inactive at 10 uM
# Chain of 5-hydroxytryptamine receptor 7 (P34969 whole entry): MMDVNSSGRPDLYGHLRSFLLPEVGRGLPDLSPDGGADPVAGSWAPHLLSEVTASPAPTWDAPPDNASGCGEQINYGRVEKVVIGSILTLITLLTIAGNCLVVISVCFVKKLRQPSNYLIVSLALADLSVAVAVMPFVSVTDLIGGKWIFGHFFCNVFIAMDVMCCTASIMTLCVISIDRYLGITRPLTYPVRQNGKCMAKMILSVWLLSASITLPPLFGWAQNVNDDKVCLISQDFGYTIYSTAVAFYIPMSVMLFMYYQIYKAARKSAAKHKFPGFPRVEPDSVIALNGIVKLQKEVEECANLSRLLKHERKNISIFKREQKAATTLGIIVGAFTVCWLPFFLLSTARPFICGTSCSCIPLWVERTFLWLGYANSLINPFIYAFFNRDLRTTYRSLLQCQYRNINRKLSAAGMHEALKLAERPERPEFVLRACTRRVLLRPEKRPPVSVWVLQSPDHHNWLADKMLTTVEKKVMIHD
# [9] = target: 5-hydroxytryptamine receptor 6 (Homo sapiens, UniProt P50406); test: Binding affinity of compound towards serotonin 5-hydroxytryptamine 6 receptor; inactive at 10 uM
# Chain of 5-hydroxytryptamine receptor 6 (P50406 whole entry): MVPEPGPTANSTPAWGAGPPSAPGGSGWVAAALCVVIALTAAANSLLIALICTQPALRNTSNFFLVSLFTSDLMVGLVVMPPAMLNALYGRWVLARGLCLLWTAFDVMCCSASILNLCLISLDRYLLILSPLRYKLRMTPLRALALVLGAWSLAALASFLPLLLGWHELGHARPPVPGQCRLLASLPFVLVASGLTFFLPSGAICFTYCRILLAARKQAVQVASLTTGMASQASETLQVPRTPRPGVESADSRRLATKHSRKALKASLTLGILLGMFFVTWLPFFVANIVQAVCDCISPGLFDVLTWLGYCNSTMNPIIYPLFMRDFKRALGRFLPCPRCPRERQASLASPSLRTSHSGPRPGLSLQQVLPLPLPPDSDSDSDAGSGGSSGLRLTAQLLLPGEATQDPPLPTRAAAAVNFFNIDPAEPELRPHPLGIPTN
# [10] = Compound was evaluated for total body clearance; type: ADME; conditions: read-out: Activity (converted)
# [11] = Compound was evaluated for volume of distribution at steady state; type: ADME; conditions: read-out: Activity
# [12] = Compound was evaluated for half-life period; type: ADME
# Outline: (§2)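 Cassette dosing in beagle dogs (n = 2 per route), with each compound given alongside seven others. Oral dose was 1 mg/kg, with sampling at 0, 0.5, 1, 2, 4, 6, 8 and 24 h. Plasma drug levels were measured by LC/MS/MS.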
# [13] = Compound was evaluated for oral bioavailability; type: ADME, organism-based; conditions: in vivo, read-out: Bioavailabiility; outline: as §2
# [14] = target: T1, Corticotropin-releasing factor receptor 1; test: Binding affinity of compound towards human corticotropin releasing factor (h-CRF1) receptor; inactive; outline: as §1
# [15] = target: T1, Corticotropin-releasing factor receptor 1; test: Binding affinity of compound towards human corticotropin releasing factor (h-CRF1) receptor showed a 2-fold activity in racemic mixture; outline: as §1
# [16] = target: T3, Corticotropin-releasing factor receptor 2 (Homo sapiens, UniProt Q13324); test: Binding affinity of compound towards human Corticotropin releasing factor receptor 2; inactive at 10 uM
# T3 sequence (Q13324 whole entry): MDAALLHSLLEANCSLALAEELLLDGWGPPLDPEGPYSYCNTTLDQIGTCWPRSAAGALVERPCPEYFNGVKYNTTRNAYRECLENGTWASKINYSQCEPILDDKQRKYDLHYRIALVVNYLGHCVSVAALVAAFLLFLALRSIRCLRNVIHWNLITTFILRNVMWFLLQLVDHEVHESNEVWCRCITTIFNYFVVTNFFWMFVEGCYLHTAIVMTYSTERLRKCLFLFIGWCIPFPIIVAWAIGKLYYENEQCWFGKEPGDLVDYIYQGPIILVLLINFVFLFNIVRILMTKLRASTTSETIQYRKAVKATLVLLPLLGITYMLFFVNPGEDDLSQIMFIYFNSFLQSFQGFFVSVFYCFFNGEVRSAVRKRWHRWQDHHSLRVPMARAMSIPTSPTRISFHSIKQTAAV
Compound,Ki [1],further results
COc1cccc(OC)c1C(Nc1ccc(C)cc1Cl)C(=O)CCc1ccncc1 (stereo not given),> 10000 nM,–
Cc1ccc(NC(C(=O)CCc2ccccn2)c2ccccc2Br)c(Cl)c1 (stereo not given),> 10000 nM,–
O=C(CCc1ccncc1)C(Nc1ccccc1Cl)c1ccccc1Br (stereo not given),7330 nM,–
Cc1ccc(NC(C(=O)Cc2ccncc2)c2ccccc2Br)c(Cl)c1 (stereo not given),> 10000 nM,–
COc1ccc(C(Nc2ccc(C)cc2Cl)C(=O)CCc2ccncc2)c(OC)c1 (stereo not given),> 10000 nM,–
Cc1ccc(NC(C(=O)CCc2ccncc2)c2ccccc2C(C)C)c(Cl)c1 (stereo not given),3300 nM,–
Cc1ccc(NC(C(=O)CCc2ccncc2)c2ccc(Cl)cc2)c(Cl)c1 (stereo not given),> 10000 nM,–
Cc1ccccc1C(Nc1ccc(Cl)cc1Cl)C(=O)c1cccc(O)c1 (stereo not given),> 10000 nM,–
Cc1ccccc1C(Nc1ccc(Cl)cc1Cl)C(=O)CCc1ccncc1 (stereo not given),370 nM,–
COc1ccc(C(=O)C(Nc2ccc(Cl)cc2Cl)c2ccccc2C)cc1O (stereo not given),387 nM,–
CCc1ccccc1C(Nc1ccc(Cl)cc1Cl)C(=O)CCc1ccncc1 (stereo not given),330 nM,–
Cc1ccc(C(Nc2ccc(C)cc2Cl)C(=O)CCc2ccncc2)cc1 (stereo not given),> 10000 nM,–
COc1ccccc1C(Nc1ccc(C)cc1Cl)C(=O)CCc1ccncc1 (stereo not given),> 10000 nM,–
Cc1ccc(NC(C(=O)CCc2ccncc2)c2cccc(Cl)c2)c(Cl)c1 (stereo not given),> 5000 nM,–
Cc1ccccc1C(Nc1ccc(Cl)cc1C(F)(F)F)C(=O)CCc1ccncc1 (stereo not given),469 nM,–
COc1ccc(C(=O)C(Nc2ccc(Cl)cc2Cl)c2ccccc2C)cc1OC (stereo not given),> 10000 nM,–
Cc1ccc(N[C@H](C(=O)CCc2ccncc2)c2ccccc2Br)c(Cl)c1,–,Ki [2]: Not Active
Cc1ccc(NC(C(=O)CCc2ccncc2)c2ccccc2)c(Cl)c1 (stereo not given),> 10000 nM,–
COc1ccc(OC)c(C(Nc2ccc(C)cc2Cl)C(=O)CCc2ccncc2)c1 (stereo not given),> 10000 nM,–
Cc1cccc(C)c1C(Nc1ccc(Cl)cc1Cl)C(=O)CCc1ccncc1 (stereo not given),338 nM,–
Cc1ccc(NC(C(=O)CCc2cnc[nH]2)c2ccccc2Br)c(Cl)c1 (stereo not given),> 10000 nM,–
CN(c1ccccc1Cl)C(C(=O)CCc1ccncc1)c1ccccc1Br (stereo not given),> 10000 nM,–

Compound,Ki [1],further results
Cc1ccc(NC(C(=O)CCc2ccncc2)c2ccccc2C)c(F)c1 (stereo not given),439 nM,–
Cc1ccc(NC(C(=O)CCc2ccncc2)c2ccccc2C)c(C(F)(F)F)c1 (stereo not given),641 nM,–
Cc1ccc(NC(C(=O)CCc2ccncc2)c2ccccc2F)c(Cl)c1 (stereo not given),–,Ki [3]: > 10000 nM
Cc1ccc(NC(C(=O)CCc2cccnc2)c2ccccc2Br)c(Cl)c1 (stereo not given),> 10000 nM,–
Cc1ccc(N[C@@H](C(=O)CCc2ccncc2)c2ccccc2C)c(Cl)c1,244 nM,–
Cc1cc(F)ccc1C(Nc1ccc(Cl)cc1Cl)C(=O)CCc1ccncc1 (stereo not given),512 nM,–
Cc1ccccc1[C@@H](Nc1ccc(Cl)cc1Cl)C(=O)CCc1ccncc1,154 nM,Ki [4]: Not Active; Ki [5]: Not Active; Ki [6]: Not Active; Ki [7]: Not Active; Ki [8]: Not Active; Ki [9]: Not Active; clearance [10]: 21.7 mL/min/kg; Vd [11]: 1.8 L/kg; half-life [12]: 1.7 h; bioavailability [13]: 7%
Cc1ccc(NC(C(=O)CCc2ccncc2)c2ccccc2C)c(Cl)c1 (stereo not given),922 nM,–
COc1cccc(C(Nc2ccc(C)cc2Cl)C(=O)CCc2ccncc2)c1 (stereo not given),> 10000 nM,–
Cc1ccc(NC(C(=O)CCc2ccc(F)cc2)c2ccccc2Br)c(Cl)c1 (stereo not given),> 10000 nM,–
Cc1cccc(C(Nc2ccc(C)cc2Cl)C(=O)CCc2ccncc2)c1 (stereo not given),> 10000 nM,–
O=C(CCc1ccncc1)C(Nc1ccc(Cl)cc1Cl)c1ccccc1C(F)(F)F (stereo not given),1000 nM,–
Cc1ccc(NC(C(=O)CCc2ccccc2)c2ccccc2Br)c(Cl)c1 (stereo not given),> 10000 nM,–
O=C(CCc1ccncc1)C(Nc1ccc(Cl)cc1Cl)c1ccccc1Br (stereo not given),204 nM,–
Cc1ccccc1[C@H](Nc1ccc(Cl)cc1Cl)C(=O)CCc1ccncc1,3180 nM,–
Cc1ccc(N[C@H](C(=O)CCc2ccncc2)c2ccccc2C)c(Cl)c1,–,Ki [14]: Not Active
CC(=O)Nc1cccc(C(=O)C(Nc2ccc(Cl)cc2Cl)c2ccccc2Br)c1 (stereo not given),514 nM,–
Cc1ccc(N[C@@H](C(=O)CCc2ccncc2)c2ccccc2Br)c(Cl)c1,–,Ki [15]: 546 nM
COc1ccc(C(=O)C(Nc2ccc(C)cc2Cl)c2ccccc2Br)cc1O (stereo not given),1070 nM,–
Cc1ccc(NC(C(=O)CCc2ccncc2)c2ccccc2Br)c(Cl)c1 (stereo not given),–,Ki [16]: Not Active; Ki [3]: 1040 nM
C=Cc1ccccc1C(Nc1ccc(C)cc1Cl)C(=O)CCc1ccncc1 (stereo in doubt; 4),752 nM,–
C=Cc1ccccc1C(Nc1ccc(C)cc1Cl)C(=O)CCc1ccncc1 (stereo in doubt; 32),752 nM,–
